Source: ChEMBL document CHEMBL5154796, “Chemical synthesis and pharmacological properties of heparin pentasaccharide analogues” (Eur J Med Chem, 2022)
pIC50: −log10 of the molar value. Activity calls are given as the source filed them. The rule behind the calls is not given here.

Tests used:
Rattus norvegicus [1] = experiment: Antithrombotic activity in Sprague-Dawley rat model of blood stasis-induced venous thrombosis assessed as inhibition of thrombosis rate at 100 nmol/kg, sc measured after 1 hr relative to control; type: functional
In short: (§1)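 Male SD rats given 100 nmol/kg s.c.; at 1 or 3 h, anesthetized with 10% chloral hydrate ([…]). Vena cava loosely ligated, collaterals tied, 2% rabbit thromboplastin given i.v., stasis 20 s later and held 20 min. Thrombus removed, dried 24 h at 50 °C, weighed; inhibition versus saline group; n = 6, mean ± SEM.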

[2] = Tmax in Sprague-Dawley rat at 100 nmol/kg, sc; type: ADME; details: in vivo
In short: (§2)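 Plasma level read from anti-FXa activity against a standard curve built by spiking pooled rat platelet-poor plasma with graded compound. Noncompartmental analysis; n = 4-6, mean ± SEM.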

[3] = AUC (0 to infinity) in Sprague-Dawley rat at 100 nmol/kg, sc; type: ADME; set-up: time infinity, dose 100 nmol/kg, route sc; details: in vivo; for AUC(0-inf): Sprague-Dawley, 100 nmol/kg; in short: as §2
[4] = Volume of distribution in Sprague-Dawley rat at 100 nmol/kg, sc; type: ADME; details: in vivo; in short: as §2
Plasma [5] = experiment: Anticoagulant activity in human plasma assessed as prolongation of prothrombin time by measuring concentration required to double PT incubated for 3 mins by coagulometer analysis; type: functional; details: dose 128 µg/ml, 0.05 h
Coagulation factor X [6] = target: T1, Coagulation factor X (Homo sapiens, UniProt P00742); experiment: Inhibition of coagulation factor Xa (unknown origin) using chromogenic substrate incubated for 7 min in presence of antithrombin by absorbance based assay
Plasma [7] = experiment: Anticoagulant activity in human plasma assessed as prolongation of activated partial thromboplastin time by measuring concentration required to double APTT incubated for 3 mins by coagulometer analysis; type: functional; details: 0.05 h
In short: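 Standard human plasma (45 µL) plus sample (5 µL), 2 min at 37 °C, then APTT reagent for 3 min, then CaCl2; clotting time read on a coagulometer. Clotting time versus concentration fitted linearly; EC2.0 is the concentration doubling clotting time. Run in duplicate.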

Rattus norvegicus [8] = experiment: Antithrombotic activity in Sprague-Dawley rat model of blood stasis-induced venous thrombosis assessed as inhibition of thrombosis rate at 100 nmol/kg, sc measured after 1 hr; type: functional, organism-based; in short: as §1
Rattus norvegicus [9] = experiment: Antithrombotic activity in Sprague-Dawley rat model of blood stasis-induced venous thrombosis assessed as inhibition of thrombosis rate at 30 nmol/kg, sc measured after 2 hrs relative to control; type: functional
In short: (§3)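 Stasis/thromboplastin vena cava model in male SD rats 2 h after s.c. dosing at 30, 100 or 300 nmol/kg. Thrombus dried 24 h at 50 °C and weighed, then expressed as % of mean thrombus mass in the saline group (100% = no inhibition); n = 8-10, mean ± SEM.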

Plasma [10] = experiment: Anticoagulant activity in human plasma assessed as prolongation of thrombin time by measuring concentration required to double TT incubated for 3 mins by coagulometer analysis; type: functional; details: 0.05 h
Plasma [11] = experiment: Anticoagulant activity in human platelet poor plasma assessed as inhibition of thrombin generation incubated for 3 mins by calibrated automated thrombogram analysis; type: functional, cell-free; details: 0.05 h
In short: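 Thrombin generation triggered in human platelet-poor plasma by a phospholipid/tissue factor reagent, monitored by calibrated automated thrombogram with readings every 15 s. Total thrombin taken as area under the thrombin-time curve; IC50 from dose-response. Triplicate.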

[12] = Half life in Sprague-Dawley rat at 100 nmol/kg, sc; type: ADME; details: in vivo; in short: as §2
Rattus norvegicus [13] = experiment: Antithrombotic activity in Sprague-Dawley rat model of blood stasis-induced venous thrombosis assessed as inhibition of thrombosis rate at 100 nmol/kg, sc measured after 2 hrs relative to control; type: functional; in short: as §3
[14] = Cmax in Sprague-Dawley rat at 100 nmol/kg, sc; type: ADME; set-up: dose 100 nmol/kg, route sc; details: in vivo; in short: as §2
[15] = AUC (0 to 32 hrs) in Sprague-Dawley rat at 100 nmol/kg, sc measured after 32 hrs; type: ADME, organism-based; set-up: time 32 hrs, dose 100 nmol/kg, route sc; details: in vivo; in short: as §2
Coagulation factor X [16] = target: T1, Coagulation factor X; experiment: Inhibition of heparin binding to factor 10a using chromogenic substrate incubated for 7 min by absorbance based assay
Rattus norvegicus [17] = experiment: Antithrombotic activity in Sprague-Dawley rat model of blood stasis-induced venous thrombosis assessed as inhibition of thrombosis rate at 300 nmol/kg, sc measured after 2 hrs relative to control; type: functional; in short: as §3
[18] = Clearance in Sprague-Dawley rat at 100 nmol/kg, sc; type: ADME; details: in vivo; in short: as §2
Rattus norvegicus [19] = experiment: Antithrombotic activity in Sprague-Dawley rat model of blood stasis-induced venous thrombosis assessed as inhibition of thrombosis rate at 100 nmol/kg, sc measured after 3 hrs; type: functional, organism-based; in short: as §1
Mus musculus = experiment: Antithrombotic activity in mouse model of tail-bleeding assessed as increase in blood loss at 2000 nmol/kg, sc; type: functional, organism-based
In short: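 Mouse tail-cut bleeding: 2000 nmol/kg s.c., tail cut 1.5 h after dosing, blood loss measured in µL; normal saline negative control; n ≥ 6, mean ± SEM, one-way ANOVA.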

T1 sequence (P00742 41-179 limits assumed): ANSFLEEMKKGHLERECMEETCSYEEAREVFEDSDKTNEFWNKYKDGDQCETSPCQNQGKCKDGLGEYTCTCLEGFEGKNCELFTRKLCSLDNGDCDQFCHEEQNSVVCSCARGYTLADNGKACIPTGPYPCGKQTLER
T1 sequence (P00742 235-488 limits assumed): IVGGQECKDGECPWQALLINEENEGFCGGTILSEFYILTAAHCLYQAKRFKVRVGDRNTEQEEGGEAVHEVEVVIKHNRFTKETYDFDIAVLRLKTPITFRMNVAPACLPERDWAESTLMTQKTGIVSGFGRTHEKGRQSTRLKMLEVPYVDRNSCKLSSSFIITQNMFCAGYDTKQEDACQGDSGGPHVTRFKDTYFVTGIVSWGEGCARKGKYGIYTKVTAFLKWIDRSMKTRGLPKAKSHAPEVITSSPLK

Row | Compound | Tmax [2] | AUC(0-inf) [3] | Vd [4] | pIC50 (Coagulation factor X [6]) | pIC50 (Plasma [11]) | half-life [12] | Cmax [14] | AUC(0-t) at 32 h [15] | pIC50 (Coagulation factor X [16]) | CL/F [18] | inhibition in vivo at 0.1 µmol/kg (Rattus norvegicus [1]) | EC (Plasma [5]) | EC (Plasma [7]) | inhibition (Rattus norvegicus [8]) | inhibition in vivo at 0.03 µmol/kg (Rattus norvegicus [9]) | 2TT (Plasma [10]) | inhibition (Rattus norvegicus [13]) | inhibition in vivo at 0.3 µmol/kg (Rattus norvegicus [17]) | inhibition (Rattus norvegicus [19]) | inhibition (Rattus norvegicus [17]) | further results
1 | CO[C@H]1O[C@H](COS(=O)(=O)[O-])[C@@H](O[C@@H]2O[C@@H](C(=O)[O-])[C@@H](O[C@H]3O[C@H](COS(=O)(=O)[O-])[C@@H](O[C@@H]4O[C@H](C(=O)[O-])[C@@H](O[C@H]5O[C@H](COS(=O)(=O)[O-])[C@@H](OC)[C@H](OS(=O)(=O)[O-])[C@H]5OS(=O)(=O)[O-])[C@H](OC)[C@H]4OC(C)=O)[C@H](OS(=O)(=O)[O-])[C@H]3OS(=O)(=O)[O-])[C@H](OC)[C@H]2OS(=O)(=O)[O-])[C@H](OS(=O)(=O)[O-])[C@H]1OS(=O)(=O)[O-].[Na+].[Na+].[Na+].[Na+].[Na+].[Na+].[Na+].[Na+].[Na+].[Na+].[Na+].[Na+] | 2 h | 15100 ng·h/mL | 0.136 L/kg | 7.05 | 4.83 | 15.1 h | 1140 ng/mL | 12800 ng·h/mL | 5.95 | 0.283 mL/min/kg |  | >128 µg/mL | 32.47 µM |  | 33.2% | >128 µg/mL | Active |  | Active | Active | Activity (Mus musculus): Active
2 | CO[C@H]1O[C@H](COS(=O)(=O)[O-])[C@@H](O[C@@H]2O[C@@H](C(=O)[O-])[C@@H](O[C@H]3O[C@H](COS(=O)(=O)[O-])[C@@H](O[C@@H]4O[C@H](C(=O)[O-])[C@@H](O[C@H]5O[C@H](COS(=O)(=O)[O-])[C@@H](O)[C@H](O)[C@H]5OS(=O)(=O)[O-])[C@H](OC)[C@H]4O)[C@H](OS(=O)(=O)[O-])[C@H]3OS(=O)(=O)[O-])[C@H](OC)[C@H]2OS(=O)(=O)[O-])[C@H](OS(=O)(=O)[O-])[C@H]1OS(=O)(=O)[O-].[Na+].[Na+].[Na+].[Na+].[Na+].[Na+].[Na+].[Na+].[Na+].[Na+].[Na+] | 2 h |  | 0.058 L/kg | 6.85 | 4.91 | 6.1 h | 2040 ng/mL | 17600 ng·h/mL | 6.14 |  | 77.8% | >128 µg/mL | 40.83 µM |  | < 15% | >128 µg/mL |  | 93.1% |  |  | AUC [3]: 19053.2 ng·h/mL; inhibition in vivo at 0.1 µmol/kg (Rattus norvegicus [13]): > 70%
3 | CO[C@H]1O[C@H](COS(=O)(=O)[O-])[C@@H](O[C@@H]2O[C@@H](C(=O)[O-])[C@@H](O[C@H]3O[C@H](COS(=O)(=O)[O-])[C@@H](O[C@@H]4O[C@H](C(=O)[O-])[C@@H](O[C@H]5O[C@H](COS(=O)(=O)[O-])[C@@H](O)[C@H](OC)[C@H]5OS(=O)(=O)[O-])[C@H](OC)[C@H]4O)[C@H](OS(=O)(=O)[O-])[C@H]3OS(=O)(=O)[O-])[C@H](OC)[C@H]2OS(=O)(=O)[O-])[C@H](OS(=O)(=O)[O-])[C@H]1OS(=O)(=O)[O-].[Na+].[Na+].[Na+].[Na+].[Na+].[Na+].[Na+].[Na+].[Na+].[Na+].[Na+] | 1.5 h | 15500 ng·h/mL | 0.131 L/kg | 6.97 | 4.90 | 6.2 h | 2020 ng/mL | 14200 ng·h/mL | 6.10 | 0.35 mL/min/kg | 56.9% | >128 µg/mL | 48.78 µM |  | 48.6% | >128 µg/mL |  | 89.5% | Active |  | inhibition in vivo at 0.1 µmol/kg (Rattus norvegicus [13]): > 70%

The remaining compounds from weak to strong by pIC50 (Coagulation factor X [6]), led by results:

Row | Tmax [2] | AUC(0-inf) [3] | Vd [4] | pIC50 (Coagulation factor X [6]) | pIC50 (Plasma [11]) | half-life [12] | Cmax [14] | AUC(0-t) at 32 h [15] | pIC50 (Coagulation factor X [16]) | CL/F [18] | Compound | inhibition in vivo at 0.1 µmol/kg (Rattus norvegicus [1]) | EC (Plasma [5]) | EC (Plasma [7]) | inhibition (Rattus norvegicus [8]) | inhibition in vivo at 0.03 µmol/kg (Rattus norvegicus [9]) | 2TT (Plasma [10]) | inhibition (Rattus norvegicus [13]) | inhibition in vivo at 0.3 µmol/kg (Rattus norvegicus [17]) | inhibition (Rattus norvegicus [19]) | inhibition (Rattus norvegicus [17]) | further results
4 | 0.6 h | 1120 ng·h/mL | 0.097 L/kg | 7.00 | 4.84 | 1.2 h | 519 ng/mL | 1070 ng·h/mL | 5.72 | 3.98 mL/min/kg | CO[C@H]1O[C@H](COS(=O)(=O)[O-])[C@@H](O[C@@H]2O[C@@H](C(=O)[O-])[C@@H](O[C@H]3O[C@H](COS(=O)(=O)[O-])[C@@H](O[C@@H]4O[C@H](C(=O)[O-])[C@@H](O[C@H]5O[C@H](COS(=O)(=O)[O-])[C@@H](O)[C@H](O)[C@H]5NS(=O)(=O)[O-])[C@H](O)[C@H]4O)[C@H](OS(=O)(=O)[O-])[C@H]3NS(=O)(=O)[O-])[C@H](O)[C@H]2OS(=O)(=O)[O-])[C@H](O)[C@H]1NS(=O)(=O)[O-].[Na+].[Na+].[Na+].[Na+].[Na+].[Na+].[Na+].[Na+].[Na+].[Na+] [FONDAPARINUX SODIUM] | 55.7% | >128 µg/mL | 51.2 µM | Active | < 15% | >128 µg/mL | Active | 59.3% |  |  | 
5 | 1 h | 6750 ng·h/mL | 0.183 L/kg | 7.02 | 4.91 | 4.8 h | 1250 ng/mL | 6350 ng·h/mL | 6.11 | 0.633 mL/min/kg | CO[C@H]1O[C@H](COS(=O)(=O)[O-])[C@@H](O[C@@H]2O[C@@H](C(=O)[O-])[C@@H](O[C@H]3O[C@H](COS(=O)(=O)[O-])[C@@H](O[C@@H]4O[C@H](C(=O)[O-])[C@@H](O[C@H]5O[C@H](COS(=O)(=O)[O-])[C@@H](O)[C@H](OS(=O)(=O)[O-])[C@H]5OS(=O)(=O)[O-])[C@H](OC)[C@H]4O)[C@H](OS(=O)(=O)[O-])[C@H]3OS(=O)(=O)[O-])[C@H](OC)[C@H]2OS(=O)(=O)[O-])[C@H](OS(=O)(=O)[O-])[C@H]1OS(=O)(=O)[O-].[Na+].[Na+].[Na+].[Na+].[Na+].[Na+].[Na+].[Na+].[Na+].[Na+].[Na+].[Na+] |  | >128 µg/mL | 33.05 µM | Active | 39.5% | >128 µg/mL | Active |  |  | Active | 
